Experimental data pooled from the literature.
Target: MAP/microtubule affinity-regulating kinase 3 (MARK3, Homo sapiens, UniProt P27448)
Read-out: enzyme activity
Mode: inhibitor

SMILES	test	setting	remaining activity
Brc1cnc(Nc2cccc(CN3CCOCC3)c2)nc1NCCc1c[nH]cn1	radiometric	1 µM	16%
CC(C)(C)c1nc(-c2cccc(NS(=O)(=O)c3c(F)cccc3F)c2F)c(-c2ccnc(N)n2)s1	radiometric	1 µM	96%
COc1cc(Cl)c(C(=O)N[C@@H](CN[C@H]2CC[C@@H](N)CC2)Cc2ccc(C#N)cc2)cc1-c1ccc(CN[C@H](C)c2ccc(C)cc2)o1	–	1 µM	98%
NS(=O)(=O)c1ccc(CNc2ccnc(Nc3cccc(NC(=O)N4CCCC4)c3)n2)cc1	radiometric	1 µM	115%
Cn1c(=O)n(-c2ccc(C(C)(C)C#N)cc2)c2c3cc(-c4cnc5ccccc5c4)ccc3ncc21	–	10 µM	100%
Cc1sc(C(=O)NC2COC2)cc1-n1cc(NC(=O)Nc2c(F)cccc2Cl)cn1	–	10 µM	102%
NS(=O)(=O)c1ccc(CNc2nc(Nc3cccc(NC(=O)N4CCCC4)c3)ncc2C2CC2)cc1	radiometric	1 µM	112%
CC(C)(O)[C@H]1CC[C@H](Nc2ccc3ncc(-c4cccc(C(F)(F)F)c4)n3n2)CC1	–	1 µM	101%
Cc1nn(CC(F)(F)F)cc1Nc1ncc(Br)c(NCc2ccc(S(N)(=O)=O)cc2)n1	radiometric	1 µM	105%
Nc1nc(NC2CCCCC2)sc1C(=O)c1ccccc1	–	10 µM	100%
COc1cc(Nc2cnc(C#N)c(O[C@H](C)CN(C)C)n2)ncc1-c1cnn(C)c1	radiometric	1 µM	98%
CC(C)(C)c1nc2c(s1)c1nc(N)ncc1c1ccc(NS(=O)(=O)c3c(F)cccc3F)c(F)c12	radiometric	1 µM	99%
O=C(Nc1cnn(-c2csc(C(=O)NC3COC3)c2)c1)Nc1c(F)cccc1Cl	–	5 µM	99.3%
CC(C)(C)C(=O)c1sc(NC2CCCCC2)nc1N	–	10 µM	112%
Cc1ccc(C(=O)Nc2ccc(CN3CCN(C)CC3)c(C(F)(F)F)c2)cc1C#Cc1cnc2cccnn12	–	23.5 nM	83%
FC(F)c1nc2ccccc2n1-c1nc(N2CCOCC2)nc(N2CCOCC2)n1	–	10 µM	94%
NS(=O)(=O)c1ccc(CNc2nc(Nc3cccc(CN4CCOCC4)c3)ncc2Br)cc1	radiometric	1 µM	68%
